ChEMBL document CHEMBL3421570, “Combinatorial Libraries As a Tool for the Discovery of Novel, Broad-Spectrum Antibacterial Agents Targeting the ESKAPE Pathogens” (J Med Chem, 2015)
The source made the active and inactive calls. The calls are words filed in the database; no cut-off is given here.

How the values were obtained:
Staphylococcus aureus [1] = assay: Ratio of MIC for Staphylococcus aureus measured after 8 cycle passage to MIC for wild type Staphylococcus aureus; type: functional
Acinetobacter baumannii [2] = assay: Ratio of MIC for Acinetobacter baumannii measured after 8 cycle passage to MIC for wild type Acinetobacter baumannii; type: functional
Klebsiella pneumoniae [3] = assay: Ratio of MIC for Klebsiella pneumoniae measured after 8 cycle passage to MIC for wild type Klebsiella pneumoniae; type: functional
Enterobacter cloacae [4] = assay: Ratio of MIC for Enterobacter cloacae measured after 8 cycle passage to MIC for wild type Enterobacter cloacae; type: functional
Enterobacter cloacae [5] = assay: Antimicrobial activity against Enterobacter cloacae assessed as inhibition of microbial growth at 45 uM after 24 hrs; type: functional, organism-based
In short: (§1)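 Broth microdilution single-concentration read: overnight cultures diluted 1:1000, compound in DMF (≤2.0%) added, 37°C for 24 h, growth inhibition scored visually by lack of turbidity; triplicate. Gram-positives grown in TSB, Gram-negatives in LB.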

Enterococcus faecium = assay: Antimicrobial activity against Enterococcus faecium assessed as inhibition of microbial growth at 45 uM after 24 hrs; type: functional, organism-based; in short: as §1
Staphylococcus aureus [6] = assay: Antimicrobial activity against Staphylococcus aureus assessed as inhibition of microbial growth at 45 uM after 24 hrs; type: functional, organism-based; in short: as §1
Klebsiella pneumoniae [7] = assay: Antimicrobial activity against Klebsiella pneumoniae assessed as inhibition of microbial growth at 45 uM after 24 hrs; type: functional, organism-based; in short: as §1
Pseudomonas aeruginosa = assay: Antimicrobial activity against Pseudomonas aeruginosa assessed as inhibition of microbial growth at 45 uM after 24 hrs; type: functional, organism-based; in short: as §1
Acinetobacter baumannii [8] = assay: Antimicrobial activity against Acinetobacter baumannii assessed as inhibition of microbial growth at 45 uM after 24 hrs; type: functional, organism-based; in short: as §1

Q: Which Ratio (Staphylococcus aureus [1]) does the source give for CN[C@H](CC(C)C)C(=O)N[C@H]1C(=O)N[C@@H](CC(N)=O)C(=O)N[C@H]2C(=O)N[C@H]3C(=O)N[C@H](C(=O)N[C@H](C(=O)O)c4cc(O)cc(O)c4-c4cc3ccc4O)[C@H](O)c3ccc(c(Cl)c3)Oc3cc2cc(c3O[C@@H]2O[C@H](CO)[C@@H](O)[C@H](O)[C@H]2O[C@H]2C[C@](C)(N)[C@H](O)[C@H](C)O2)Oc2ccc(cc2Cl)[C@H]1O [VANCOMYCIN] here?
A: 128

Q: What about the Ratio (Acinetobacter baumannii [2]) of the same molecule?
A: <=128

Q: What about the Ratio (Klebsiella pneumoniae [3]) of the same molecule?
A: <=128

Q: And the Ratio (Enterobacter cloacae [4])?
A: <=128

Q: Which “growth inhibition (GI)” value (Enterobacter cloacae [5]) does the source give for CCCC[C@H]1CN(CCCC[C@H]2CNC(=N)N2CCC23CC4CC(CC(C4)C2)C3)C(=N)N1CCCCC1CCCCC1 here?
A: Active

Q: What about the “growth inhibition (GI)” value (Enterococcus faecium) of the same molecule?
A: Active

Q: And the “growth inhibition (GI)” value (Staphylococcus aureus [6])?
A: Active

Q: And the “growth inhibition (GI)” value (Klebsiella pneumoniae [7])?
A: Active

Q: And the “growth inhibition (GI)” value (Pseudomonas aeruginosa)?
A: Active

Q: And the “growth inhibition (GI)” value (Acinetobacter baumannii [8])?
A: Active

Q: Which “growth inhibition (GI)” value (Enterobacter cloacae [5]) does the source give for CCCCCCCN1C(=N)N(CCCC[C@H]2CNC(=N)N2CCC23CC4CC(CC(C4)C2)C3)C[C@H]1Cc1cccc2ccccc12 here?
A: Active

Q: What about the “growth inhibition (GI)” value (Enterococcus faecium) of the same molecule?
A: Active

Q: And the “growth inhibition (GI)” value (Staphylococcus aureus [6])?
A: Active

Q: And the “growth inhibition (GI)” value (Klebsiella pneumoniae [7])?
A: Active

Q: And the “growth inhibition (GI)” value (Pseudomonas aeruginosa)?
A: Active

Q: What about the “growth inhibition (GI)” value (Acinetobacter baumannii [8]) of the same molecule?
A: Active

Q: How did the “growth inhibition (GI)” value (Enterobacter cloacae [5]) turn out when CCCC[C@H]1CN(CCCC[C@H]2CNC(=N)N2CCc2cccc(C(F)(F)F)c2)C(=N)N1CCc1ccc(-c2ccccc2)cc1 was run?
A: Active

Q: What about the “growth inhibition (GI)” value (Enterococcus faecium) of the same molecule?
A: Active

Q: And the “growth inhibition (GI)” value (Staphylococcus aureus [6])?
A: Active

Q: And the “growth inhibition (GI)” value (Klebsiella pneumoniae [7])?
A: Active

Q: What about the “growth inhibition (GI)” value (Pseudomonas aeruginosa) of the same molecule?
A: Active

Q: What about the “growth inhibition (GI)” value (Acinetobacter baumannii [8]) of the same molecule?
A: Active

Q: With CCCC[C@H]1CN(CCCC[C@H]2CNC(=N)N2CCCCC2CCCCC2)C(=N)N1CCc1ccc(-c2ccccc2)cc1 as the molecule, how does the “growth inhibition (GI)” value (Enterobacter cloacae [5]) read?
A: Active

Q: And the “growth inhibition (GI)” value (Enterococcus faecium)?
A: Active

Q: And the “growth inhibition (GI)” value (Staphylococcus aureus [6])?
A: Active

Q: And the “growth inhibition (GI)” value (Klebsiella pneumoniae [7])?
A: Active

Q: What about the “growth inhibition (GI)” value (Pseudomonas aeruginosa) of the same molecule?
A: Active

Q: And the “growth inhibition (GI)” value (Acinetobacter baumannii [8])?
A: Active

Q: For CCCCCCCN1C(=N)N(CCCC[C@H]2CNC(=N)N2CCCCC2CCCCC2)C[C@H]1Cc1cccc2ccccc12, which “growth inhibition (GI)” value (Enterobacter cloacae [5]) is on record?
A: Active

Q: What about the “growth inhibition (GI)” value (Enterococcus faecium) of the same molecule?
A: Active

Q: What about the “growth inhibition (GI)” value (Staphylococcus aureus [6]) of the same molecule?
A: Active

Q: And the “growth inhibition (GI)” value (Klebsiella pneumoniae [7])?
A: Active

Q: And the “growth inhibition (GI)” value (Pseudomonas aeruginosa)?
A: Active

Q: And the “growth inhibition (GI)” value (Acinetobacter baumannii [8])?
A: Active

Q: For N=C1NC[C@H](CCCCN2C[C@H](CC3CCCCC3)N(CCc3ccc(-c4ccccc4)cc3)C2=N)N1CCC12CC3CC(CC(C3)C1)C2, which “growth inhibition (GI)” value (Enterobacter cloacae [5]) is on record?
A: Active

Q: And the “growth inhibition (GI)” value (Enterococcus faecium)?
A: Active

Q: And the “growth inhibition (GI)” value (Staphylococcus aureus [6])?
A: Active

Q: And the “growth inhibition (GI)” value (Klebsiella pneumoniae [7])?
A: Active

Q: What about the “growth inhibition (GI)” value (Pseudomonas aeruginosa) of the same molecule?
A: Active

Q: What about the “growth inhibition (GI)” value (Acinetobacter baumannii [8]) of the same molecule?
A: Active

Q: Which “growth inhibition (GI)” value (Enterobacter cloacae [5]) does the source give for N=C1NC[C@H](CCCCN2C[C@H](CC3CCCCC3)N(CCCCC3CCCCC3)C2=N)N1CCCCC1CCCCC1 here?
A: Active

Q: And the “growth inhibition (GI)” value (Enterococcus faecium)?
A: Active

Q: What about the “growth inhibition (GI)” value (Staphylococcus aureus [6]) of the same molecule?
A: Active

Q: What about the “growth inhibition (GI)” value (Klebsiella pneumoniae [7]) of the same molecule?
A: Active

Q: And the “growth inhibition (GI)” value (Pseudomonas aeruginosa)?
A: Active

Q: What about the “growth inhibition (GI)” value (Acinetobacter baumannii [8]) of the same molecule?
A: Active

Q: For N=C1NC[C@H](CCCCN2C[C@@H](Cc3cccc4ccccc34)N(CCc3ccc(-c4ccccc4)cc3)C2=N)N1CCCCC1CCCCC1, which “growth inhibition (GI)” value (Enterobacter cloacae [5]) is on record?
A: Active

Q: What about the “growth inhibition (GI)” value (Enterococcus faecium) of the same molecule?
A: Active

Q: And the “growth inhibition (GI)” value (Staphylococcus aureus [6])?
A: Active

Q: And the “growth inhibition (GI)” value (Klebsiella pneumoniae [7])?
A: Active

Q: What about the “growth inhibition (GI)” value (Pseudomonas aeruginosa) of the same molecule?
A: Active

Q: What about the “growth inhibition (GI)” value (Acinetobacter baumannii [8]) of the same molecule?
A: Active

Q: How did the “growth inhibition (GI)” value (Enterobacter cloacae [5]) turn out when N=C1NC[C@H](CCCCN2C[C@@H](Cc3cccc4ccccc34)N(CCc3ccc(-c4ccccc4)cc3)C2=N)N1CCC12CC3CC(CC(C3)C1)C2 was run?
A: inactive

Q: What about the “growth inhibition (GI)” value (Enterococcus faecium) of the same molecule?
A: inactive

Q: What about the “growth inhibition (GI)” value (Staphylococcus aureus [6]) of the same molecule?
A: inactive

Q: What about the “growth inhibition (GI)” value (Klebsiella pneumoniae [7]) of the same molecule?
A: inactive

Q: What about the “growth inhibition (GI)” value (Pseudomonas aeruginosa) of the same molecule?
A: inactive

Q: What about the “growth inhibition (GI)” value (Acinetobacter baumannii [8]) of the same molecule?
A: inactive

Q: Which “growth inhibition (GI)” value (Enterobacter cloacae [5]) does the source give for N=C1NC[C@H](CCCCN2C[C@H](CC3CCCCC3)N(CCCCC3CCCCC3)C2=N)N1CCc1cccc(C(F)(F)F)c1 here?
A: Active

Q: What about the “growth inhibition (GI)” value (Enterococcus faecium) of the same molecule?
A: Active

Q: And the “growth inhibition (GI)” value (Staphylococcus aureus [6])?
A: Active

Q: And the “growth inhibition (GI)” value (Klebsiella pneumoniae [7])?
A: Active

Q: And the “growth inhibition (GI)” value (Pseudomonas aeruginosa)?
A: Active

Q: And the “growth inhibition (GI)” value (Acinetobacter baumannii [8])?
A: Active

Q: With CCCCCCCN1C(=N)N(CCCC[C@H]2CNC(=N)N2CCCCC2CCCCC2)C[C@@H]1CCCC as the molecule, how does the “growth inhibition (GI)” value (Enterobacter cloacae [5]) read?
A: Active

Q: What about the “growth inhibition (GI)” value (Enterococcus faecium) of the same molecule?
A: Active

Q: And the “growth inhibition (GI)” value (Staphylococcus aureus [6])?
A: Active

Q: What about the “growth inhibition (GI)” value (Klebsiella pneumoniae [7]) of the same molecule?
A: Active

Q: And the “growth inhibition (GI)” value (Pseudomonas aeruginosa)?
A: Active

Q: What about the “growth inhibition (GI)” value (Acinetobacter baumannii [8]) of the same molecule?
A: Active

Q: Which “growth inhibition (GI)” value (Enterobacter cloacae [5]) does the source give for N=C1NC[C@H](CCCCN2C[C@H](CC3CCCCC3)N(CCc3ccc(-c4ccccc4)cc3)C2=N)N1CCc1cccc(C(F)(F)F)c1 here?
A: Active

Q: And the “growth inhibition (GI)” value (Enterococcus faecium)?
A: Active

Q: What about the “growth inhibition (GI)” value (Staphylococcus aureus [6]) of the same molecule?
A: Active

Q: And the “growth inhibition (GI)” value (Klebsiella pneumoniae [7])?
A: Active

Q: And the “growth inhibition (GI)” value (Pseudomonas aeruginosa)?
A: Active

Q: And the “growth inhibition (GI)” value (Acinetobacter baumannii [8])?
A: Active

Q: Which results are given for N=C1NC[C@H](CCCCN2C[C@H](CC3CCCCC3)N(CCCCC3CCCCC3)C2=N)N1CCC12CC3CC(CC(C3)C1)C2?
A: growth inhibition (GI) (Enterobacter cloacae [5]): Active; growth inhibition (GI) (Enterococcus faecium): Active; growth inhibition (GI) (Staphylococcus aureus [6]): Active; growth inhibition (GI) (Klebsiella pneumoniae [7]): Active; growth inhibition (GI) (Pseudomonas aeruginosa): Active; growth inhibition (GI) (Acinetobacter baumannii [8]): Active

Q: For N=C1NC[C@H](CCCCN2C[C@@H](Cc3cccc4ccccc34)N(CCCCC3CCCCC3)C2=N)N1CCc1cccc(C(F)(F)F)c1, which “growth inhibition (GI)” value (Enterobacter cloacae [5]) is on record?
A: Active

Q: And the “growth inhibition (GI)” value (Enterococcus faecium)?
A: Active

Q: And the “growth inhibition (GI)” value (Staphylococcus aureus [6])?
A: Active

Q: And the “growth inhibition (GI)” value (Klebsiella pneumoniae [7])?
A: Active

Q: What about the “growth inhibition (GI)” value (Pseudomonas aeruginosa) of the same molecule?
A: Active

Q: What about the “growth inhibition (GI)” value (Acinetobacter baumannii [8]) of the same molecule?
A: Active

Q: How did the “growth inhibition (GI)” value (Enterobacter cloacae [5]) turn out when CCCC[C@H]1CN(CCCC[C@H]2CNC(=N)N2CCC23CC4CC(CC(C4)C2)C3)C(=N)N1CCc1ccc(-c2ccccc2)cc1 was run?
A: Active

Q: And the “growth inhibition (GI)” value (Enterococcus faecium)?
A: Active

Q: What about the “growth inhibition (GI)” value (Staphylococcus aureus [6]) of the same molecule?
A: Active

Q: What about the “growth inhibition (GI)” value (Klebsiella pneumoniae [7]) of the same molecule?
A: Active

Q: What about the “growth inhibition (GI)” value (Pseudomonas aeruginosa) of the same molecule?
A: Active

Q: What about the “growth inhibition (GI)” value (Acinetobacter baumannii [8]) of the same molecule?
A: Active

Q: Which “growth inhibition (GI)” value (Enterobacter cloacae [5]) does the source give for CCCC[C@H]1CN(CCCC[C@H]2CNC(=N)N2CCCCC2CCCCC2)C(=N)N1CCCCC1CCCCC1 here?
A: Active

Q: And the “growth inhibition (GI)” value (Enterococcus faecium)?
A: Active

Q: And the “growth inhibition (GI)” value (Staphylococcus aureus [6])?
A: Active

Q: And the “growth inhibition (GI)” value (Klebsiella pneumoniae [7])?
A: Active

Q: And the “growth inhibition (GI)” value (Pseudomonas aeruginosa)?
A: Active

Q: What about the “growth inhibition (GI)” value (Acinetobacter baumannii [8]) of the same molecule?
A: Active
